≈ marks a conversion by molar mass, not a printed value. Calls of active or inactive are those of the source. No cut-off for these calls is given here.
Key:
[1] = test system: Cryptococcus neoformans; test: Antimicrobial activity against Cryptococcus neoformans ATCC 90112 at 64 ug/mL after 72 hrs by broth microdilution assay; assay type: functional, organism-based
Summary of the method: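 Yeast NCCLS broth microdilution (M27-A). Inoculum 0.5 to 2.5×10^3 CFU/mL; 2-fold dilutions in 0.165 M MOPS-buffered RPMI 1640, pH 7.0; compound from DMSO, DMSO-only turbidity control; 35 °C without agitation; read at 72 h (Cryptococcus). MIC = lowest concentration giving no visible growth.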

[2] = test system: Candida albicans; test: Antimicrobial activity against Candida albicans ATCC 90028 at 64 ug/mL after 48 hrs by broth microdilution assay; assay type: functional, organism-based
Summary of the method: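 Yeast NCCLS broth microdilution (M27-A). Inoculum 0.5 to 2.5×10^3 CFU/mL; 2-fold dilutions in 0.165 M MOPS-buffered RPMI 1640, pH 7.0; compound from DMSO, DMSO-only turbidity control; 35 °C without agitation; read at 48 h (Candida). MIC = lowest concentration giving no visible growth.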

[3] = test system: Staphylococcus aureus; test: Antimicrobial activity against Staphylococcus aureus ATCC 29213 at 64 ug/mL after 24 hrs by broth microdilution assay; assay type: functional, organism-based
Summary of the method: (§1)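 NCCLS bacterial broth microdilution (M7-A5). Overnight colonies diluted to about 5×10^5 CFU/mL final; 2-fold compound dilutions (DMSO stock) in cation-adjusted Mueller Hinton II broth; DMSO turbidity control; 35 °C without agitation, 24 h. MIC = lowest concentration with optically clear wells.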

[4] = test system: Streptococcus pneumoniae; test: Antimicrobial activity against Streptococcus pneumoniae ATCC 6303 at 64 ug/mL after 24 hrs by broth microdilution assay; assay type: functional, organism-based
Summary of the method: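 Streptococcus tested by NCCLS broth microdilution in cation-adjusted MHII broth with 3% lysed horse blood. Final inoculum about 5×10^5 CFU/mL; 2-fold compound dilutions from DMSO; DMSO turbidity control; 35 °C without agitation, 24 h. MIC = lowest concentration with no visible growth.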

[5] = test system: Enterococcus faecalis; test: Antimicrobial activity against Enterococcus faecalis ATCC 29212 at 64 ug/mL after 24 hrs by broth microdilution assay; assay type: functional, organism-based; summary of the method: as §1
[6] = test system: Micrococcus luteus; test: Antimicrobial activity against Micrococcus luteus Presque Isle 456 at 64 ug/mL after 24 hrs by broth microdilution assay; assay type: functional, organism-based; summary of the method: as §1
[7] = test system: Escherichia coli; test: Antimicrobial activity against Escherichia coli ATCC 25922 at 64 ug/mL after 24 hrs by broth microdilution assay; assay type: functional, organism-based; summary of the method: as §1
[8] = test system: Enterobacter cloacae; test: Antimicrobial activity against Enterobacter cloacae ATCC 13047 at 64 ug/mL after 24 hrs by broth microdilution assay; assay type: functional, organism-based; summary of the method: as §1
[9] = test system: Stenotrophomonas maltophilia; test: Antimicrobial activity against Stenotrophomonas maltophilia ATCC 13637 at 64 ug/mL after 24 hrs by broth microdilution assay; assay type: functional, organism-based; summary of the method: as §1
[10] = test system: KM-20L2; test: Cytotoxicity against human KM20L2 cells after 48 hrs by sulforhodamine B assay; assay type: functional; conditions: KM-20L2, 48 h
Summary of the method: (§2)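 Human tumor lines exposed to compound for 48 h, then fixed with trichloroacetic acid and stained with sulforhodamine B (NCI standard protocol); optical density read on a microplate reader. GI50 is the concentration giving a 50% reduction in net protein increase, calculated from optical density data.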

[11] = test system: DU-145; test: Cytotoxicity against human DU145 cells after 48 hrs by sulforhodamine B assay; assay type: functional; conditions: DU-145, 48 h; summary of the method: as §2
[12] = test system: Neisseria gonorrhoeae; test: Antimicrobial activity against Neisseria gonorrhoeae ATCC 49226 after 24 hrs by broth microdilution assay; assay type: functional; conditions: ATCC 49226, 24 h
Summary of the method: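 Neisseria tested by NCCLS broth microdilution in gonococcal typing broth. Final inoculum about 5×10^5 CFU/mL; 2-fold compound dilutions from DMSO; DMSO turbidity control; 37 °C with 5% CO₂ without agitation, 24 h. MIC = lowest concentration with no visible growth.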

[13] = test system: NCI-H460; test: Cytotoxicity against human NCI-H460 cells after 48 hrs by sulforhodamine B assay; assay type: functional; conditions: NCI-H460, 48 h; summary of the method: as §2
[14] = test system: BXPC-3; test: Cytotoxicity against human BxPC3 cells after 48 hrs by sulforhodamine B assay; assay type: functional; conditions: BXPC-3, 48 h; summary of the method: as §2
[15] = test system: MCF7; test: Cytotoxicity against human MCF7 cells after 48 hrs by sulforhodamine B assay; assay type: functional; conditions: MCF7, 48 h; summary of the method: as §2
[16] = test system: SF-268; test: Cytotoxicity against human SF268 cells after 48 hrs by sulforhodamine B assay; assay type: functional; conditions: SF-268, 48 h; summary of the method: as §2
[17] = test system: P388; test: Cytotoxicity against mouse P388 cells after 48 hrs by Coulter particle counting; conditions: P388, 48 h, read-out: ED50 (the source's name)
[18] = Displacement of [3H]colchicine from tubulin
Summary of the method: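 [3H]colchicine binding with 1.0 μM tubulin, 5.0 μM [3H]colchicine and inhibitor at 1.0 μM.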

[19] = Inhibition of tubulin polymerization
Summary of the method: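 Turbidimetry at 350 nm. Compound at varying concentrations preincubated with 10 μM (1.0 mg/mL) purified tubulin, chilled on ice, then 0.4 mM GTP added and polymerization followed at 30 °C. Extent of polymerization at 20 min measured.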

[20] = test system: Micrococcus luteus; test: Antimicrobial activity against Micrococcus luteus Presque Isle 456 after 24 hrs by broth microdilution assay; assay type: functional; summary of the method: as §1

| Structure (SMILES) | Activity [1] | Activity [2] | Activity [3] | Activity [4] | Activity [5] | Activity [6] | Activity [7] | Activity [8] | Activity [9] | GI50 [10] [µg/mL] | GI50 [11] [µg/mL] | MIC [12] [µg/mL] | GI50 [13] [µg/mL] | GI50 [14] [µg/mL] | GI50 [15] [µg/mL] | GI50 [16] [µg/mL] | EC50 [17] [µg/mL] | Activity [18] [%] | IC50 [19] [µM] | MIC [20] [µg/mL] |
| --- | --- | --- | --- | --- | --- | --- | --- | --- | --- | --- | --- | --- | --- | --- | --- | --- | --- | --- | --- | --- |
| COc1ccc(/C=C\c2cc(F)c(OC)c(OC)c2)cc1OP(=O)(O)O | inactive | inactive | inactive | inactive | inactive | inactive | inactive | inactive | inactive |  |  |  |  |  |  |  |  |  |  |  |
| COc1ccc(/C=C\c2cc(F)c(OC)c(OC)c2)cc1OP(=O)([O-])[O-].[Na+].[Na+] |  |  |  |  |  |  |  |  |  | 1.5 | 0.0036 | 16 | 0.0094 | 0.59 | 0.0044 | 0.0051 | 0.0298 |  |  |  |
| COc1ccc(/C=C\c2cc(Br)c(OC)c(OC)c2)cc1OP(=O)([O-])[O-].[Na+].[Na+] |  |  |  |  |  |  |  |  |  | 0.23 | 0.0046 |  | 0.0028 | 0.093 | 0.0041 | 0.0034 | < 0.01 |  |  |  |
| COc1ccc(/C=C\c2cc(Br)c(OC)c(OC)c2)cc1OP(=O)([O-])[O-].[Mg+2] |  |  |  |  |  |  |  |  |  | 0.27 | 0.0045 |  | 0.0039 | 0.074 | 0.0045 | 0.0053 | < 0.01 |  |  |  |
| COc1ccc(/C=C\c2cc(OC)c(OC)c(OC)c2)cc1O [COMBRETASTATIN A4] |  |  |  |  |  |  |  |  |  | 0.061 (≈ 0.193 µM) | 0.0008 (≈ 0.00253 µM) |  | 0.0006 (≈ 0.0019 µM) | 0.39 (≈ 1.23 µM) |  | < 0.001 | 0.0003 (≈ 0.000948 µM) | 81 |  |  |
| COc1ccc(/C=C\c2cc(O)c(OC)c(OC)c2)cc1N.Cl |  |  |  |  |  |  |  |  |  | 1.3 | 0.012 |  | 0.035 | 1 | < 0.01 | 0.0022 | 0.0289 |  |  |  |
| C1CCNCC1.C1CCNCC1.COc1ccc(/C=C\c2cc(F)c(OC)c(OC)c2)cc1OP(=O)(O)O |  |  |  |  |  |  |  |  |  | > 1 | 0.011 |  | 0.022 | 0.39 | 0.011 | 0.0075 | 0.004 |  |  |  |
| C1COCCN1.C1COCCN1.COc1ccc(/C=C\c2cc(F)c(OC)c(OC)c2)cc1OP(=O)(O)O |  |  |  |  |  |  |  |  |  | > 1 | 0.0046 |  | 0.005 | 0.73 | 0.0079 | 0.0087 | 0.015 |  |  |  |
| COc1ccc(/C=C\c2cc(O)c(OC)c(OC)c2)cc1N |  |  |  |  |  |  |  |  |  | 0.39 (≈ 1.29 µM) | 0.035 (≈ 0.116 µM) |  | 0.03 (≈ 0.0996 µM) | 0.37 (≈ 1.23 µM) | 0.06 (≈ 0.199 µM) | 0.04 (≈ 0.133 µM) | 0.0174 (≈ 0.0577 µM) |  |  |  |
| COc1ccc(/C=C\c2cc(O)c(OC)c(OC)c2)cc1O |  |  |  |  |  |  |  |  |  | 1.2 (≈ 3.97 µM) | 0.0043 (≈ 0.0142 µM) |  | 0.19 (≈ 0.628 µM) | 2.3 (≈ 7.61 µM) | 0.49 (≈ 1.62 µM) | 0.0083 (≈ 0.0275 µM) | 0.26 (≈ 0.86 µM) |  |  |  |
| COc1ccc(/C=C\c2cc(F)c(OC)c(OC)c2)cc1OP(=O)([O-])[O-].[K+].[K+] |  |  |  |  |  |  |  |  |  | > 1 | 0.0037 |  | 0.0043 | 0.548 | 0.004 | 0.0039 | 0.0074 |  |  |  |
| COc1ccc(/C=C/c2cc(Cl)c(OC)c(OC)c2)cc1O |  |  |  |  |  |  |  |  |  | 1.4 (≈ 4.36 µM) | 0.038 (≈ 0.118 µM) |  | 0.034 (≈ 0.106 µM) | 0.59 (≈ 1.84 µM) | 0.041 (≈ 0.128 µM) | 0.048 (≈ 0.15 µM) | 0.027 (≈ 0.0842 µM) |  |  |  |
| COc1ccc(/C=C\c2cc(Br)c(OC)c(OC)c2)cc1O | inactive | inactive | inactive | inactive | inactive |  | inactive | inactive | inactive | 0.59 (≈ 1.62 µM) | 0.00082 (≈ 0.00225 µM) | 32 (≈ 87.6 µM) | 0.00038 (≈ 0.00104 µM) | 0.64 (≈ 1.75 µM) | 0.00046 (≈ 0.00126 µM) | 0.0005 (≈ 0.00137 µM) | 0.0021 (≈ 0.00575 µM) | 89 | 1.5 | 32 (≈ 87.6 µM) |
| COc1cc(/C=C\c2ccc(OC)c(OP(=O)([O-])[O-])c2OP(=O)([O-])[O-])cc(OC)c1OC.[Na+].[Na+].[Na+].[Na+] |  |  |  |  |  |  |  |  |  | 0.53 | 0.034 |  | 0.038 | 1.5 | 0.024 | 0.036 | < 0.01 |  |  |  |
| COc1ccc(/C=C\c2cc(O)c(OC)c(OC)c2)cc1[N+](=O)[O-] |  |  |  |  |  |  |  |  |  | 1.8 (≈ 5.43 µM) | 0.39 (≈ 1.18 µM) |  | 0.31 (≈ 0.936 µM) | 2.5 (≈ 7.55 µM) | 0.49 (≈ 1.48 µM) | 0.62 (≈ 1.87 µM) | 0.402 (≈ 1.21 µM) |  |  |  |

Reference: ChEMBL document CHEMBL1151261, “Antineoplastic agents. 509: synthesis of fluorcombstatin phosphate and related 3-halostilbenes(1)” (J Nat Prod, 2005)
